The values below come from ChEMBL document CHEMBL1158804, “Lupane triterpenoids from Maytenus species” (J Nat Prod, 2005).

The structures appear in SMILES notation. Calls of active or inactive are those of the source. The rule behind the calls is not given here. Bounds are passed on as bounds.

For one assay, the system named is Candida albicans. Briefly: Antifungal activity against Candida albicans UBC1 up to 40 ug/mL by broth microdilution method. The format is functional, organism-based. The method, boiled down:
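The yeast is grown on Sabouraud agar at 37 °C. Compounds are dissolved in DMSO, and the minimal inhibitory concentration is estimated by broth microdilution.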
(In general: Broth dilution looks for growth in wells or tubes with falling amounts of substance.)

In a further assay the test system is Bacillus subtilis. Briefly: Antibacterial activity against Bacillus subtilis CECT 39 up to 40 ug/mL by broth microdilution method. The format is functional, organism-based. The method in brief:
(§1)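 Compounds are dissolved in DMSO. The minimal inhibitory concentration is estimated by broth microdilution.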

For the next assay, the system named is HEp-2. The assay can be described thus: Cytotoxicity against human Hep2 cells after 48 hrs by MTT assay. It is filed as functional, cell-based. The settings on record: HEp-2, 48 h. The method in brief: (§2)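 Monolayers are cultured in DMEM with 5% fetal calf serum and 1% penicillin-streptomycin at 37 °C, 5% CO2 and 90% humidity. Exponentially growing cells (2 × 10^4 cells/well) are exposed to a range of compound concentrations for 48 h at 37 °C. Viability is read by colorimetric MTT reduction.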

In the next assay the test system is Bacillus pumilus. The assay can be described thus: Antibacterial activity against Bacillus pumilus CECT 29 up to 40 ug/mL by broth microdilution method. It is filed as functional, organism-based. The method, boiled down:
as §1

Another assay concerns Vero. The assay can be described thus: Cytotoxicity against african green monkey Vero cells after 48 hrs by MTT assay. It is filed as cell-based. The settings on record: Chlorocebus sabaeus. The method, boiled down: as §2
A general note: Tetrazolium assays rely on reduction of a dye to a coloured formazan, in cell work by metabolically active cells.

Another assay relates to Salmonella. Briefly: Antibacterial activity against Salmonella sp. CECT 456 up to 40 ug/mL by broth microdilution method. It is filed as functional, organism-based. The method in brief: as §1
For a further assay, the system named is Bacillus cereus. The assay can be described thus: Antibacterial activity against Bacillus cereus CECT 496 up to 40 ug/mL by broth microdilution method. It is filed as functional, organism-based. The method, boiled down:
as §1

Another assay relates to Staphylococcus aureus. Briefly: Antibacterial activity against Staphylococcus aureus ATCC 6538 up to 40 ug/mL by broth microdilution method. The format is functional, organism-based. The method, boiled down:
as §1

Another assay has as its system HeLa. Briefly: Cytotoxicity against human HeLa cells after 48 hrs by MTT assay. It is filed as functional, cell-based. The method in brief: as §2
A further assay concerns Proteus mirabilis. The assay can be described thus: Antibacterial activity against Proteus mirabilis CECT170 up to 40 ug/mL by broth microdilution method. The format is functional, organism-based. The method in brief:
as §1

The test system of the next assay is Enterococcus faecalis. Briefly: Antibacterial activity against Enterococcus faecalis CECT 795 up to 40 ug/mL by broth microdilution method. It is filed as functional, organism-based. The method in brief:
as §1

Assay [1] concerns Staphylococcus epidermidis. Briefly: Antibacterial activity against Staphylococcus epidermidis CECT 232 up to 40 ug/mL by broth microdilution method. The format is functional, organism-based. The method in brief: as §1
A further assay relates to Pseudomonas aeruginosa. The assay can be described thus: Antibacterial activity against Pseudomonas aeruginosa AK 958 up to 40 ug/mL by broth microdilution method. The format is functional, organism-based. The method, boiled down: as §1
In another assay the test system is Escherichia coli. The assay can be described thus: Antibacterial activity against Escherichia coli CECT 99 up to 40 ug/mL by broth microdilution method. It is filed as functional, organism-based. The method in brief: as §1
Assay [2] has as its system Staphylococcus saprophyticus. The assay can be described thus: Antibacterial activity against Staphylococcus saprophyticus CECT 235 up to 40 ug/mL by broth microdilution method. The format is functional, organism-based. The method, boiled down: as §1
A further assay concerns Priestia megaterium. Briefly: Antibacterial activity against Bacillus megaterium CECT 44 up to 40 ug/mL by broth microdilution method. The format is functional, organism-based. The method, boiled down: as §1
Assay [3] relates to Mycolicibacterium smegmatis. The assay can be described thus: Antibacterial activity against Mycobacterium smegmatis CECT 3032 up to 40 ug/mL by broth microdilution method. The format is functional, organism-based. The method, boiled down: as §1

`C=C(C)[C@@H]1CC[C@]2(C)CC[C@]3(C)[C@@H](CC[C@@H]4[C@@]5(C)C=CC(=O)C(C)(C)[C@@H]5CC[C@]43C)[C@@H]12` [GLOCHIDONE]: the result with Candida albicans, in the assay with Bacillus subtilis, in the assay on Bacillus pumilus, in the assay on Salmonella, in the assay with Bacillus cereus and with Staphylococcus aureus was inactive. The result (in the assay with Proteus mirabilis; in the assay with Enterococcus faecalis; in [1]; with Pseudomonas aeruginosa; in the assay on Escherichia coli; in assay [2]) was inactive. The outcome (with Priestia megaterium; in assay [3]) was inactive. In addition, the half-inhibitory concentration (IC50) with HEp-2, in the assay on Vero and in the assay on HeLa was > 10 µg/mL each time.
Take `C=C(C)[C@@H]1CC[C@]2(C)CC[C@]3(C)[C@@H](CC[C@@H]4[C@@]5(C)[C@@H](O)C[C@H](O)C(C)(C)[C@@H]5CC[C@]43C)[C@@H]12` [GLOCHIDIOL]: the outcome with Candida albicans, in the assay on Bacillus subtilis, in the assay on Bacillus pumilus, in the assay with Salmonella, with Bacillus cereus and in the assay with Staphylococcus aureus was inactive. Besides, the result (with Proteus mirabilis; with Enterococcus faecalis; in assay [1]; with Pseudomonas aeruginosa; with Escherichia coli; in assay [2]) was inactive. In addition, the outcome (in the assay on Priestia megaterium; in assay [3]) was inactive. For the same compound, the IC50 in the assay with HEp-2, with Vero and in the assay on HeLa was > 10 µg/mL in each case.
As to `C=C(C)[C@@H]1CC[C@]2(C)CC[C@]3(C)[C@H](CC[C@@H]4[C@@]5(C)CC[C@H](O)C(C)(C)[C@@H]5CC[C@]43C)[C@@H]12` [LUPEOL], the outcome in the assay on Candida albicans, in the assay on Bacillus subtilis, with Bacillus pumilus, in the assay on Salmonella, in the assay with Bacillus cereus and with Staphylococcus aureus was inactive. For the same compound, the outcome (with Proteus mirabilis; in the assay with Enterococcus faecalis; in assay [1]; in the assay on Pseudomonas aeruginosa; in the assay on Escherichia coli; in assay [2]) was inactive. In addition, the outcome (in the assay with Priestia megaterium; in assay [3]) was inactive. The IC50 in the assay with HEp-2, with Vero and with HeLa was > 10 µg/mL in each case.
For `C=C(C)[C@@H]1CC[C@]2(C)CC[C@]3(C)[C@H](CC[C@@H]4[C@@]5(C)CCC(=O)C(C)(C)[C@@H]5CC[C@]43C)[C@@H]12` [LUPENONE], the outcome in the assay with Candida albicans, in the assay on Bacillus subtilis, in the assay on Bacillus pumilus, in the assay with Salmonella, in the assay with Bacillus cereus and with Staphylococcus aureus was inactive. The result (in the assay on Proteus mirabilis; in the assay on Enterococcus faecalis; in assay [1]; in the assay with Pseudomonas aeruginosa; in the assay on Escherichia coli; in assay [2]) was inactive. Besides, the result (with Priestia megaterium; in assay [3]) was inactive. Further, the half-maximal inhibitory concentration (IC50) in the assay on HEp-2, in the assay on Vero and with HeLa was > 10 µg/mL in each case.
On to `CC(C)[C@@H]1CC[C@]2(C)CC[C@]3(C)[C@@H](CC[C@@H]4[C@@]5(C)CC[C@H](OC(=O)/C=C/c6ccc(O)c(O)c6)C(C)(C)[C@@H]5CC[C@]43C)[C@@H]12`, for which the result in the assay on Candida albicans, in the assay on Bacillus subtilis, in the assay on Bacillus pumilus, in the assay with Salmonella, with Bacillus cereus and in the assay with Staphylococcus aureus was inactive. The outcome (in the assay with Proteus mirabilis; in the assay on Enterococcus faecalis; in assay [1]; with Pseudomonas aeruginosa; in the assay with Escherichia coli; in assay [2]) was inactive. For the same compound, the result (with Priestia megaterium; in [3]) was inactive. In addition, the IC50 with HEp-2, in the assay on Vero and with HeLa was > 10 µg/mL throughout.
For `C=C(C)[C@@H]1CC[C@]2(C)CC[C@]3(C)[C@@H](C[C@@H](O)[C@@H]4[C@@]5(C)CCC(=O)C(C)(C)[C@@H]5CC[C@]43C)[C@@H]12` [RIGIDENOL], the result with Candida albicans, in the assay with Bacillus subtilis, with Bacillus pumilus, in the assay with Salmonella, with Bacillus cereus and in the assay with Staphylococcus aureus was inactive. Besides, the outcome (with Proteus mirabilis; in the assay on Enterococcus faecalis; in assay [1]; in the assay with Pseudomonas aeruginosa; with Escherichia coli; in assay [2]) was inactive. The outcome (in the assay with Priestia megaterium; in [3]) was inactive. Moreover, the IC50 in the assay on HEp-2, in the assay on Vero and in the assay on HeLa was > 10 µg/mL each time.
With `C=C(C)[C@@H]1CC[C@]2(C)CC[C@]3(C)[C@@H](C[C@@H](O)[C@@H]4[C@@]5(C)[C@H](O)C[C@H](O)C(C)(C)[C@@H]5CC[C@]43C)[C@@H]12` [NEPETICIN], the outcome in the assay on Candida albicans, with Bacillus subtilis, with Bacillus pumilus, in the assay with Salmonella, with Bacillus cereus and in the assay with Staphylococcus aureus was inactive. Besides, the outcome (in the assay on Proteus mirabilis; with Enterococcus faecalis; in [1]; with Pseudomonas aeruginosa; in the assay on Escherichia coli; in assay [2]) was inactive. Moreover, the outcome (in the assay on Priestia megaterium; in assay [3]) was inactive. Further, the half-inhibitory concentration (IC50) with HEp-2, with Vero and with HeLa was < 10 µg/mL throughout.
For the compound `C=C(C)[C@@H]1CC[C@]2(CO)CC[C@]3(C)[C@H](CC[C@@H]4[C@@]5(C)C=CC(=O)C(C)(C)[C@@H]5CC[C@]43C)[C@@H]12`, the outcome in the assay on Bacillus subtilis, in the assay on Bacillus pumilus, in the assay with Salmonella, in the assay on Bacillus cereus, with Staphylococcus aureus and in the assay on Proteus mirabilis was inactive. In addition, the result (in the assay with Enterococcus faecalis; in assay [1]; with Pseudomonas aeruginosa; in the assay on Escherichia coli; in [2]; with Priestia megaterium) was inactive. Further, the result in assay [3] was inactive. For the same compound, the half-maximal inhibitory concentration (IC50) with HEp-2, in the assay on Vero and in the assay with HeLa was > 10 µg/mL throughout.
Regarding `C=C(C)[C@@H]1CC[C@]2(CO)CC[C@]3(C)[C@H](CC[C@@H]4[C@@]5(C)CC[C@H](O)C(C)(C)[C@@H]5[C@H](O)C[C@]43C)[C@@H]12`, the result in the assay with Bacillus subtilis, in the assay with Bacillus pumilus, with Salmonella, with Bacillus cereus, in the assay on Staphylococcus aureus and with Proteus mirabilis was inactive. The result (in the assay on Enterococcus faecalis; in assay [1]; in the assay on Pseudomonas aeruginosa; in the assay with Escherichia coli; in assay [2]; in the assay with Priestia megaterium) was inactive. Also, the outcome in assay [3] was inactive. For the same compound, the IC50 in the assay with HEp-2, in the assay on Vero and in the assay on HeLa was > 10 µg/mL in each case.
